A selection: hits, their analogues and other compounds. The true share with any hit is near 2.8%.
bCat KO growth – beta-catenin-lacking colon tumor cell growth suppression | AID 818 | 140,000 tested, 1.5% active | HCT116 beta-catenin knockout viability, CellTiter-Glo, 60 h; active compounds read low | viability, % at 10 µM;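 active means viability at or under a set limit, the compound median less 4 SD, cut at about 6% in these data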;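 further: 0% = Hyamine 1622 control at 20 µM and 100% = untreated cell control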
BB579 growth dn – reduces growth of yeast BB579 in restrictive medium. inhibition, % at 10 µM. 140,000 tested, 0.51% active. S. cerevisiae BB579 growth, OD615, 48 h;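 active means inhibition above a set limit, 3 SD over the mean compound inhibition, cut at about 44% in these data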
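System: Saccharomyces cerevisiae DeaD strain BB579, replicative lifespan model yeast. Buffer or medium: restrictive glucose-based CSMM-D medium. Doses: one dose, 10 µM compound with 0.25% DMSO. Timing: 4 h preincubation and 48 h exposure at 30 °C. Detection: turbidity as optical density at 615 nm. Benchmarks: amphotericin B 10 µg/mL, positive.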
sdo1 growth – restores growth of sdo1-depleted yeast | S. cerevisiae sdo1-depleted JHY4D growth rescue, OD600 30 h; active compounds read high; pdr5 snq2 efflux-pump mutant strain | z-score at 10 µM | 140,000 tested, 0.21% active;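 active means z-score above 3 at both the 24 hr and the 30 hr optical density reads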;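 further: z-score against mean and SD of all compound wells on the same plate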
Yeast lifespan up – yeast lifespan extension; S. cerevisiae growth with nicotinamide, OD615; deaD strain in restrictive glucose medium; inhibition of the nicotinamide effect, % at 10 µM; 130,000 tested, 0.68% active; AID 775;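 active means inhibition above a set limit, placed 3 SD over the median of all compounds, cut at about 26% in these data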;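 further: 0% = nicotinamide-treated wells and 100% = cells grown without nicotinamide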
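Buffer or medium: CSMM-D glucose medium, restrictive; test system: modified budding yeast, DeaD strain; compound: single dose 10 µM compound, 0.25% DMSO; schedule: culture preincubation 4 h, compound exposure 48 h, both 30 °C; detection: optical density (absorbance) at 615 nm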
PTEN del growth – growth suppressors of cells with PTEN tumor suppressor deletion; HCT116 PTEN-null viability, CellTiter-Glo, 60 h; active compounds read low; viability, % at 10 µM; 140,000 tested, 1.2% active;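 active means viability at or below a set limit, 4 SD under the median of all tested compounds, cut at about 3.7% in these data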;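 further: PTEN knockout HCT116 line with beta catenin targeted HCT116 as companion control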
* hit, by the source's call.

How did COc1ccc(C(=O)N2CCC(C(=O)Nc3ccc4c(c3)OCO4)CC2)cc1 do in these assays?
bCat KO growth: 96.5; BB579 growth dn: -33.4; sdo1 growth: 0.85; Yeast lifespan up: 2.3; PTEN del growth: 99.7

Results for CC(C)(Oc1ccc(Cl)cc1)C(=O)Nc1ccncc1 ?
bCat KO growth: 77.2; BB579 growth dn: -42.2; sdo1 growth: -2.09; Yeast lifespan up: 11.6; PTEN del growth: 80.0

What do the screens show for `CS(=O)(=O)Nc1cccc2cccnc12`?
bCat KO growth: 11.2; BB579 growth dn: -14.4; sdo1 growth: 0.6; Yeast lifespan up: -1.1; PTEN del growth: 11.5

How did COc1cc(/C=N/Nc2nc3ccccc3[nH]2)ccc1O do in these assays?
bCat KO growth: 86.4; BB579 growth dn: -18.7; sdo1 growth: 0.52; Yeast lifespan up: -5.7; PTEN del growth: 70.3

How did COc1ccc(/C=C/C(=O)NC2CCCCCCC2)cc1S(=O)(=O)N1CCOCC1 do in these assays?
bCat KO growth: 74.0; BB579 growth dn: -12.1; sdo1 growth: 0.56; Yeast lifespan up: 0.1; PTEN del growth: 74.5

Results for COc1cccc(/C=C/C(=O)c2ccc[nH]2)c1 ?
bCat KO growth: 35.0; BB579 growth dn: -78.8; sdo1 growth: -0.69; Yeast lifespan up: -17.1; PTEN del growth: 32.3

What do the screens show for `COc1cccc(CN(C(=O)Cc2c[nH]c3ccccc23)C(C(=O)NC2CCCCC2)c2ccc(C)o2)c1` (stereo not drawn)?
bCat KO growth: 36.6; BB579 growth dn: -37.6; sdo1 growth: 0.47; Yeast lifespan up: 3.9; PTEN del growth: 24.2

How did Cc1cccc(NC(=O)CSc2nnc(-c3ccc(S(=O)(=O)N4CCOCC4)cc3)n2C)c1 do in these assays?
bCat KO growth: 94.0; BB579 growth dn: -28.6; sdo1 growth: 1.06; Yeast lifespan up: 4.2; PTEN del growth: 99.6

How did Cc1ccc(OCC(O)Cn2c(=N)n(Cc3ccccc3)c3ccccc32)cc1 (stereo not drawn) do in these assays?
bCat KO growth: 1.4*; BB579 growth dn: -37.6; sdo1 growth: -1.04; Yeast lifespan up: -0.7; PTEN del growth: 1.6*

Results for Cc1nc(SCC(=O)c2cc3ccccc3oc2=O)c(C#N)c(-c2ccccc2)c1C(=O)Nc1ccccc1 ?
bCat KO growth: 1.4*; BB579 growth dn: -42.4; sdo1 growth: -0.27; Yeast lifespan up: 2.7; PTEN del growth: 1.7*

How did COc1ccccc1OCCCCCc1c(C)n[nH]c1C do in these assays?
bCat KO growth: 75.8; BB579 growth dn: -31.3; sdo1 growth: 0.67; Yeast lifespan up: -10.2; PTEN del growth: 80.0

Results for CC1CC(C)(C)Nc2ccc(OC(=O)c3ccco3)cc21 (stereo not drawn) ?
bCat KO growth: 0.8*; BB579 growth dn: 6.3; sdo1 growth: 0.39; Yeast lifespan up: 16.6; PTEN del growth: 0.7*

What do the screens show for `O=C(Oc1ccccc1)c1cc2ccccc2o1`?
bCat KO growth: 97.9; BB579 growth dn: -22.7; sdo1 growth: -0.56; Yeast lifespan up: -12.4; PTEN del growth: 104.3

Results for O=C(Cc1ccccc1)N/N=C/c1ccc([N+](=O)[O-])s1 ?
bCat KO growth: 1.4*; BB579 growth dn: -2.6; sdo1 growth: -1.14; Yeast lifespan up: -17.1; PTEN del growth: 1.0*

Results for CCOc1ccc(CN2CCN(CC(O)Cn3c4ccccc4c4ccccc43)CC2)cc1 (stereo not drawn) ?
bCat KO growth: 1.5*; BB579 growth dn: -55.5; sdo1 growth: -2.14; Yeast lifespan up: 0.0; PTEN del growth: 1.6*

Results for CSc1nc(-c2ccc(C)cc2)nc(C(Cl)Cl)n1 ?
bCat KO growth: 1.1*; BB579 growth dn: -32.8; sdo1 growth: 2.97; Yeast lifespan up: -10.0; PTEN del growth: 1.1*

How did Cc1nn(-c2ccccc2)c(C)c1NS(=O)(=O)c1ccccc1 do in these assays?
bCat KO growth: 100.2; BB579 growth dn: -24.1; sdo1 growth: -1.12; Yeast lifespan up: -2.4; PTEN del growth: 91.0

What do the screens show for `CC1(C)CC(=O)C(=Cc2cn(CCC#N)nc2-c2ccc(Cl)cc2)C(=O)C1`?
bCat KO growth: 99.3; BB579 growth dn: -51.1; sdo1 growth: 0.09; Yeast lifespan up: 38.8*; PTEN del growth: 98.1

What do the screens show for `O=C(Nc1cccc2cccnc12)C1CCCC1`?
bCat KO growth: 99.9; BB579 growth dn: -14.0; sdo1 growth: 0.81; Yeast lifespan up: -2.2; PTEN del growth: 94.9

How did COc1ccccc1NC1=C(N2CCCCC2)C(=O)c2ccccc2C1=O do in these assays?
bCat KO growth: 3.1*; BB579 growth dn: 5.1; sdo1 growth: -1.5; Yeast lifespan up: 2.2; PTEN del growth: 5.3

Screens (PubChem)
